Screening results from PubChem.
An excerpt weighted towards active compounds, which were near 2% of everything screened.
PfM18AAP inh-1 – blocks P. falciparum M18 aspartyl aminopeptidase; inhibition, % at 7.35 µM; AID 1822; 1.2% of 290,000 active; recombinant PfM18AAP, H-Glu-NHMec fluorogenic cleavage;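 active = inhibition above the campaign mean inhibition over all tested compounds plus 3 SD, cut at about 28% in these data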;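 note: 0% = plate median of test compound wells and 100% = 2 mM ZnCl2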
RBBP9 inh – blocks human serine hydrolase RBBP9; recombinant RBBP9, FP-Rh probe fluorescence polarization; 0.2% of 220,000 active; inhibition, % at 7.94 µM;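 active = inhibition above the campaign mean of all tested compounds plus 3 SD, cut at about 14% in these data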;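 note: plate controls were DMSO wells with RBBP9 for no effect and wells lacking RBBP9 protein for full effect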
Target sequence (O75884 whole entry, looked up): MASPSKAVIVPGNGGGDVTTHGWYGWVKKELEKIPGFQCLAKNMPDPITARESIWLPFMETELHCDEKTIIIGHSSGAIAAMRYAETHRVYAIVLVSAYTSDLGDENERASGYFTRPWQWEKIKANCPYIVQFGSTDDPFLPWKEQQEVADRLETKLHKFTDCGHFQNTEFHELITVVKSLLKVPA
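Test system – recombinant human RBBP9 · Input – RBBP9 2.5 µM in dispensing solution, pre-mixing · Medium – Tris buffer pH 8.0, NaCl, Pluronic · Schedule – preincubation 30 min plus labeling 45 min at 25 °C · Measured by – fluorescence polarization · Measure – % inhibition · Controls – DMSO and no-protein wells · Replicates – one well per compound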
Tb hexokinase – blocks Trypanosoma brucei hexokinase 1 activity; 0.11% of 220,000 active; recombinant TbHK1, G6PDH-coupled NADH A340; inhibition, % at 10 µM;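 active = inhibition of 50% or more in the single-dose primary screen; inactive = inhibition below 50%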
L929 necroptosis – L929 zVAD cell death inhibition | L929 zVAD necroptosis rescue, ATP luminescence, 24 h; with zVAD 60 µM | viability rescue, % at 10 µM | 0.38% of 220,000 active;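 active = activation, scaled between plate controls, above about 75%, limit read from the data; inactive = activation under that limit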;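 note: 0% = zVAD with DMSO and 100% = DMSO alone without zVAD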
TNF necrop inh – blocks TNF-alpha induced death of Jurkat FADD-/- cells; activation (protection from cell death), % at 10 µM; Jurkat FADD-/- TNF necroptosis rescue, ATP luminescence, 24 h; 0 = TNF only, 100 = no-TNF cells; 0.068% of 220,000 active; AID 463075;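 active = activation, meaning protection from cell death, of at least 50% relative to plate controls; inactive = activation below 50%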;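 note: necroptosis triggered by 40 ng/mL TNF-alpha added together with compound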
Lipid droplet – modulators of hepatic lipid droplet formation; inhibition, % at 6.5 µM; 0.4% of 240,000 active; AML12 mouse hepatocytes, oleate lipid droplets, BODIPY imaging; AID 1656;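 active = lipid droplet intensity inhibited by at least 50%, with more than 500 cells counted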
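Material: mouse AML12 hepatocyte cell line, fixed after treatment; Timing: compound with oleate, overnight; Technique: high-content imaging of BODIPY-stained droplets and DAPI nuclei; Probe or stimulus: oleate, 100 µM final; Dosing: compound at 6.5 µM only.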
PfM18AAP inh-2 – PfM18AAP inhibition, confirmation; shares compounds with PfM18AAP inh-1; recombinant PfM18AAP, H-Glu-NHMec fluorogenic cleavage; inhibition, % at 7.35 µM; 28% of 2,400 active; AID 2170;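 active = mean inhibition over replicate wells above the hit cutoff set for the earlier primary screen, cut at about 29% in these data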;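 note: 0% = median of test compound wells and 100% = 2 mM ZnCl2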
CTSL1 confirm – Cathepsin L (human) inhibition, confirmation. shares compounds with PfM18AAP inh-1. purified cathepsin L1, Z-Leu-Arg-MCA fluorescence. inhibition, % at 5.96 µM. 2,400 tested, under 10 active;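 active = average inhibition across replicates above the hit cutoff set in the earlier primary screen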;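 note: 0% = median of test compound wells and 100% = Z-Phe-Ala-diazomethylketone 1 µM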
Target sequence (P07711 whole entry, looked up): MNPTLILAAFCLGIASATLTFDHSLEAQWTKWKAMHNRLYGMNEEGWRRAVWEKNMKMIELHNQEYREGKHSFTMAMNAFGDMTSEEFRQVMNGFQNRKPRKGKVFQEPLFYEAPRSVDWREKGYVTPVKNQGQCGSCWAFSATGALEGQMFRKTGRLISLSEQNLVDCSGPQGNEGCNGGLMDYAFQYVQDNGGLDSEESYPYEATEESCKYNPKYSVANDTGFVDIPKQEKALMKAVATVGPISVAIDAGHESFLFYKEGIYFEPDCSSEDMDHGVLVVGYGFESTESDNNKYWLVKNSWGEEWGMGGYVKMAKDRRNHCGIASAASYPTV
Starred values were filed as active, the others as inactive; / = not tested or not shown.

SMILES	PfM18AAP inh-1	RBBP9 inh	Tb hexokinase	L929 necroptosis	TNF necrop inh	Lipid droplet	PfM18AAP inh-2	CTSL1 confirm
CCCc1nc2cc3c(cc2[nH]1)n(C)c(=O)n3C	1	/	/	/	/	/	/	/
CCC(=O)Nc1cc(C(=O)O)ccc1S(=O)(=O)c1ccc(C)cc1	5	-12	21	/	1	12	/	/
O=C1C(NS(=O)(=O)c2ccc(Br)cc2)=C(N2CCCCC2)C(=O)c2ccccc21	18	/	/	/	/	19	/	/
C=CCNC(=S)NNc1nc(N2CCCC2)nc(N2CCCC2)n1	54*	/	/	/	/	/	20	0
O=C1S/C(=C\C=C\c2ccco2)C(=O)N1c1ccc(O)cc1	39*	9	-11	0	-3	4	-39	11
COc1cc(N=c2ssnc2Cl)cc(OC)c1OC	39*	-9	23	0	-7	/	-53	3
CCN(CC)c1ccc(C=Nc2cc(C)ccc2C)c(O)c1	5	-10	-2	1	0	/	/	/
O=C(Nc1ccc(C(=O)N2CCOCC2)cc1)Nc1cccc2ccccc12	-16	1	-6	20	0	40	/	/
COc1ccc(NC(=O)Nc2ccc3oc(C)nc3c2)cc1	-12	0	10	10	1	1	/	/
N#Cc1c(Nc2ccccc2C(F)(F)F)s[nH]c1=O	36*	-6	-12	0	-22	-6	2	-6
CCC(c1nnc(SCC(=O)Nc2ccc(NC(C)=O)cc2)n1Cc1ccccc1)N(C)C (stereo unspecified)	-3	/	/	/	/	2	/	/
COc1ccc(C2C(C(C)=O)=C(C)N=c3s/c(=C\c4ccco4)c(=O)n32)c(OC)c1 (stereo unspecified)	37*	-1	-15	0	-4	/	-7	6
Cc1ccc(NC(=O)CSc2nsc(SCC(=O)Nc3ccc(C)cc3C)c2C#N)c(C)c1	0	-11	17	0	0	18	/	/
CN1C(=O)N(c2cccc3ccccc23)C(n2cncn2)C1(C)C (stereo unspecified)	81*	-1	-4	0	-3	/	77*	-1
O=C(O)c1ccc(/C=N/Nc2nc3ccccc3[nH]2)cc1	14	9	-21	0	-2	-5	/	/
C=CCn1c(SCC(=O)NC2CC2)nnc1-c1ccccn1	-1	/	/	/	/	-2	/	/
COc1ccccc1/C=C/C(=O)OC(C)CN1CCOCC1 (stereo unspecified)	51*	-3	-11	0	-3	/	-39	4
Cc1ccc(-c2nn[nH]n2)cc1	-13	-9	2	1	0	-17	/	/
O=C1c2ccc([N+](=O)[O-])cc2NC(c2ccco2)N1/N=C/c1ccco1 (stereo unspecified)	40*	5	-26	-1	-3	2	-10	0
CCN(CC)c1ccc(C2C3CCCCC3(O)CCN2CC(=O)N2CCCCC2)cc1 (stereo unspecified)	49*	-7	-5	0	-4	/	-8	4
CC(C)(C)c1cc(C(=S)N2CCN(CCO)CC2)cc(C(C)(C)C)c1O	36*	0	0	0	-1	-3	-7	2
Cc1ccc(Nc2ccc(C(=O)O)cc2N)cc1	55*	-2	-16	0	-4	/	4	7
CCN(CC)c1ccc2c(c1)CCCN2	32*	-3	-4	-1	-14	-22	-8	-4
CN(c1cccc(NC(=O)COc2ccc(Cl)cc2Cl)c1)S(C)(=O)=O	0	-6	8	-1	-2	-4	/	/
COc1ccc(CCC(=O)N2CCN(C(=O)c3ccccc3)CC2)cc1	-9	/	/	/	/	20	/	/
SMILES	PfM18AAP inh-1	RBBP9 inh	Tb hexokinase	L929 necroptosis	TNF necrop inh	Lipid droplet	PfM18AAP inh-2	CTSL1 confirm
COc1cccc(/C=N/Nc2nc3ccccc3[nH]2)c1OC	4	4	-73	7	12	20	/	/
Fc1ccc(NC(=S)Nc2cc(Cl)ccc2Cl)cc1	-3	-8	2	-1	-2	-6	/	/
O=C(NNc1cccc(Cl)n1)Nc1cccc(C(F)(F)F)c1	54*	-2	6	1	4	15	37*	1
CCOc1ccccc1NC(=O)CCCn1cc([N+](=O)[O-])cn1	-8	3	3	1	1	-19	/	/
CCOC(=O)c1c(NC(C)=O)sc(/C(C)=N/Nc2ccc(C(=O)O)cc2)c1C	3	/	/	/	/	5	/	/
CCN1CCc2nc3sc(C(=O)N4CCc5ccccc5C4)c(N)c3cc2C1	35*	/	/	/	/	-14	-10	-1
COC(=O)CSc1n[nH]c(=S)s1	22	-13	-4	/	1	-10	/	/
O=C(O)c1ccc(Cn2cc(/C=C\[N+](=O)[O-])c3ccccc32)o1	39*	/	/	/	/	-2	-29	-4
CCOc1ccc(-c2nnc(-c3ccncc3)o2)cc1OCC	3	3	-14	1	-1	2	/	/
CC(CC(=O)O)Nc1ccccc1O (stereo unspecified)	38*	3	1	2	2	-4	8	-1
CC(=O)O[C@]1(C(C)=O)CC[C@H]2[C@@H]3C=CC4=CC(=O)C=C[C@]4(C)[C@H]3CC[C@@]21C	-10	/	/	/	/	-18	/	/
C(=N\Nc1nn2cnnc2c2ccccc12)/c1ccco1	44*	-4	-32	7	-2	22	-23	-1
NS(=O)(=O)c1ccc(NC(=S)NC2CC2)cc1	32*	-6	0	1	0	0	-2	-1
CN(C)c1ccc(N=Cc2nc(-c3ccccc3)oc2O)cc1	9	-5	4	0	-3	/	/	/
Cc1cc(C)nc(SCNC(=O)c2ccc(Cl)cc2)n1	51*	-3	-7	0	0	20	-29	0
Cn1c(CNC(=O)CNC(=O)Cc2ccccc2)cc(=O)n(C)c1=O	3	/	/	/	/	9	/	/
CCOc1ccc(CCNC(=O)C2CCN(S(=O)(=O)N3CCOCC3)CC2)cc1OCC	6	-4	-4	2	1	/	/	/
S=C(NCc1ccccn1)Nc1ccc(Cl)cc1	-1	-11	3	1	-3	/	/	/
CC(C)OC(=O)NCCOC(=O)Nc1ccc(Cl)cc1	0	-9	-5	10	2	4	/	/
CCN(CCCNC(=O)CCNC(=O)Cn1cnc2ccccc2c1=O)c1cccc(C)c1	53*	-2	-12	2	-2	3	-25	-2
COc1cc(NC(=O)c2cc3ccccc3o2)ccc1NC(=O)c1ccco1	-6	/	/	/	/	32	/	/
O=C(C1CC(=O)N(c2ccccc2)C1)N1CCN(c2ccccc2)CC1 (stereo unspecified)	-4	/	/	/	/	-5	/	/
CCOC(=O)CSc1nc2ccccc2c(=O)n1Cc1ccco1	-15	-6	-6	2	3	/	/	/
